Results on 5 compounds are retold here after ChEMBL document CHEMBL1932971, “Synthesis of uriedo and thiouriedo derivatives of peptide conjugated heterocycles - A new class of promising antimicrobials” (2012).

Holding throughout (type): functional
For assay [1], the system named is Aspergillus flavus. In words: Antifungal activity against Aspergillus flavus after 72 hrs by microdilution method.
The test system of assay [2] is Aspergillus niger. In words: Antifungal activity against Aspergillus niger after 72 hrs by microdilution method. A general note: Dilution methods test growth across graded concentrations, often in twofold steps.
Assay [3] deals with Staphylococcus aureus. In words: Antibacterial activity against coagulase-positive Staphylococcus aureus at 30 ug/ml after 24 hrs by agar well diffusion method. To be noted: read-out: DIZ. Summed up:
(§1)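 Agar well diffusion. Inocula were grown in nutrient broth at 37 °C for 24 h, then subcultured in nutrient broth at room temperature. Compounds were made as a 1 mg/mL DMSO stock and diluted to 30 µg/mL final. Nutrient agar plates were spread-inoculated and 6 mm wells each got 0.1 mL. Controls were amoxicillin (reference) and DMSO (negative). Incubation was 24 h at 37 °C. Inhibition zone was measured in mm as the mean of three determinations.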
Background: In agar diffusion tests the substance spreads into inoculated agar from a disc or well.

Assay [4] relates to Xanthomonas oryzae. In words: Antibacterial activity against Xanthomonas oryzae at 30 ug/ml after 24 hrs by agar well diffusion method. The conditions noted are these: read-out: DIZ.
For assay [5], the system named is Xanthomonas oryzae. In words: Antibacterial activity against Xanthomonas oryzae after 24 hrs by microdilution method.
Assay [6] concerns Aspergillus niger. Put plainly: Antifungal activity against Aspergillus niger at 30 ug/ml after 72 hrs by agar well diffusion method. The conditions noted are these: read-out: DIZ. Summed up: (§2)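 Fungal well diffusion. Inocula were subcultured in nutrient broth for one day, then spread on solidified medium. Compounds were made as a 1 mg/mL DMSO stock and diluted to 30 µg/mL final. Each 6 mm well got 0.1 mL. Controls were bavistin (reference) and DMSO (negative). Plates stood for 3 days at room temperature. Inhibition zone was measured in mm as the mean of three determinations.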

Assay [7] concerns Klebsiella pneumoniae. In words: Antibacterial activity against Klebsiella pneumoniae after 24 hrs by microdilution method.
Assay [8] concerns Fusarium oxysporum. Put plainly: Antifungal activity against Fusarium oxysporum after 72 hrs by microdilution method.
Assay [9] concerns Aspergillus flavus. Put plainly: Antifungal activity against Aspergillus flavus at 30 ug/ml after 72 hrs by agar well diffusion method. To be noted: read-out: DIZ. Summed up:
as §2

The test system of assay [10] is Klebsiella pneumoniae. In words: Antibacterial activity against Klebsiella pneumoniae at 30 ug/ml after 24 hrs by agar well diffusion method. To be noted: read-out: DIZ. In a few lines: as §1
Assay [11] relates to Escherichia coli. Put plainly: Antibacterial activity against Escherichia coli after 24 hrs by microdilution method.
In assay [12] the test system is Staphylococcus aureus. Put plainly: Antibacterial activity against coagulase-positive Staphylococcus aureus after 24 hrs by microdilution method.
Assay [13] deals with Fusarium oxysporum. Put plainly: Antifungal activity against Fusarium oxysporum at 30 ug/ml after 72 hrs by agar well diffusion method. The conditions noted are these: read-out: DIZ. In a few lines:
as §2

Assay [14] concerns Escherichia coli. In words: Antibacterial activity against Escherichia coli at 30 ug/ml after 24 hrs by agar well diffusion method. The conditions noted are these: read-out: DIZ. Summed up:
as §1

≈ marks a conversion by molar mass, not a printed value. Numbered stars: 1 amine (or outer) side, 2 acyl side, 3 side chain; on linkers, the order of the positions; unused ones are H or OH. Peptide text beside a SMILES is read from it. * marks the point of attachment. Thiocarbamoyl(N-4-ClPh) = S=C(Nc1ccc(Cl)cc1)*; Thiocarbamoyl(N-2-FPh) = Fc1ccccc1NC(=S)*; NH(4-Cl-phenyl) = Clc1ccc(N*)cc1; X1 = Fc1ccc2c(C3CCN(*)CC3)noc2c1; CO = O=C([*:1])[*:2]

Take `CC(C)[C@H](NC(=O)CNC(=O)Nc1ccc(Cl)cc1)C(=O)NCC(=O)N[C@H](C(=O)N1CCC[C@H]1C(=O)N1CCC(c2noc3cc(F)ccc23)CC1)C(C)C` ({NH(4-Cl-phenyl)-CO}-GVGVP-X1): the MIC in the assay with Aspergillus flavus [1] amounted to 7.5 µg/mL (≈ 9.57 µM); against Aspergillus niger [2], 6.5 µg/mL (≈ 8.3 µM); against Xanthomonas oryzae [5] it was 8.5 µg/mL (≈ 10.9 µM); against Klebsiella pneumoniae [7], 6.75 µg/mL (≈ 8.62 µM); against Fusarium oxysporum [8] it was 8.5 µg/mL (≈ 10.9 µM); in the assay with Escherichia coli [11], 9.25 µg/mL (≈ 11.8 µM). Also, it took 8.75 µg/mL (≈ 11.2 µM) to inhibit growth against Staphylococcus aureus [12] (MIC). The zone of inhibition at 30 µg/mL in the assay with Staphylococcus aureus [3] is 27 mm; in the assay on Xanthomonas oryzae [4] it was 26 mm; in the assay on Aspergillus niger [6], 33 mm; with Aspergillus flavus [9], 29 mm; in the assay on Klebsiella pneumoniae [10], 29 mm; in the assay on Fusarium oxysporum [13] it was 32 mm. Besides, in the assay with Escherichia coli [14], the zone of inhibition at 30 µg/mL is 30 mm.

In the case of `O=C(CNC(=S)Nc1ccccc1F)N[C@@H](Cc1ccccc1)C(=O)NCC(=O)N[C@@H](Cc1ccccc1)C(=O)N1CCC[C@H]1C(=O)N1CCC(c2noc3cc(F)ccc23)CC1` ({Thiocarbamoyl(N-2-FPh)}-GFGFP-X1), the MIC in the assay with Aspergillus flavus [1] is 4.5 µg/mL (≈ 5.12 µM); against Aspergillus niger [2], 3 µg/mL (≈ 3.41 µM); with Xanthomonas oryzae [5], 4.75 µg/mL (≈ 5.4 µM); with Klebsiella pneumoniae [7], 3 µg/mL (≈ 3.41 µM); with Fusarium oxysporum [8] it was 4 µg/mL (≈ 4.55 µM); against Escherichia coli [11], 4.75 µg/mL (≈ 5.4 µM). Moreover, the MIC against Staphylococcus aureus [12] was 4 µg/mL (≈ 4.55 µM). Moreover, the zone of inhibition at 30 µg/mL in the assay on Staphylococcus aureus [3] came out at 36 mm; in the assay with Xanthomonas oryzae [4], 41 mm; in the assay with Aspergillus niger [6], 41 mm; in the assay with Aspergillus flavus [9] it was 36 mm; with Klebsiella pneumoniae [10], 37 mm; with Fusarium oxysporum [13], 40 mm. Also, the zone of inhibition at 30 µg/mL in the assay on Escherichia coli [14] was 41 mm.

Consider `O=C(CNC(=S)Nc1ccccc1F)NCC(=O)N[C@@H](Cc1ccccc1)C(=O)N1CCC[C@H]1C(=O)N1CCC(c2noc3cc(F)ccc23)CC1` ({Thiocarbamoyl(N-2-FPh)}-GGFP-X1), for which the MIC came to 12.2 µg/mL (≈ 16.7 µM) in the assay with Aspergillus flavus [1]; 8.5 µg/mL (≈ 11.6 µM) against Aspergillus niger [2]; 8.5 µg/mL (≈ 11.6 µM) against Xanthomonas oryzae [5]; 8.25 µg/mL (≈ 11.3 µM) in the assay on Klebsiella pneumoniae [7]; 13.2 µg/mL (≈ 18.1 µM) in the assay with Fusarium oxysporum [8]; 11.5 µg/mL (≈ 15.7 µM) against Escherichia coli [11]. The compound further had an MIC against Staphylococcus aureus [12] of 10.2 µg/mL (≈ 14 µM). The zone of inhibition at 30 µg/mL in the assay on Staphylococcus aureus [3] is 26 mm; with Xanthomonas oryzae [4], 30 mm; with Aspergillus niger [6] it was 35 mm; with Aspergillus flavus [9], 30 mm; with Klebsiella pneumoniae [10], 28 mm; with Fusarium oxysporum [13] it was 32 mm. In addition, in the assay on Escherichia coli [14], the zone of inhibition at 30 µg/mL came out at 32 mm.

Consider `CC(C)[C@H](NC(=O)CNC(=S)Nc1ccccc1F)C(=O)NCC(=O)N[C@H](C(=O)N1CCC[C@H]1C(=O)N1CCC(c2noc3cc(F)ccc23)CC1)C(C)C` ({Thiocarbamoyl(N-2-FPh)}-GVGVP-X1), for which the MIC in the assay on Aspergillus flavus [1] is 5.5 µg/mL (≈ 7.03 µM); in the assay with Aspergillus niger [2] it was 4.75 µg/mL (≈ 6.07 µM); against Xanthomonas oryzae [5], 6.25 µg/mL (≈ 7.98 µM); against Klebsiella pneumoniae [7] it was 5 µg/mL (≈ 6.39 µM); against Fusarium oxysporum [8] it was 6.75 µg/mL (≈ 8.62 µM); in the assay on Escherichia coli [11], 7.25 µg/mL (≈ 9.26 µM). The minimum inhibitory concentration (MIC) against Staphylococcus aureus [12] worked out at 6.25 µg/mL (≈ 7.98 µM). In addition, the zone of inhibition at 30 µg/mL in the assay with Staphylococcus aureus [3] amounted to 31 mm; in the assay with Xanthomonas oryzae [4], 36 mm; in the assay on Aspergillus niger [6], 37 mm; in the assay with Aspergillus flavus [9], 33 mm; in the assay on Klebsiella pneumoniae [10] it was 35 mm; in the assay on Fusarium oxysporum [13], 35 mm. For the same compound, the zone of inhibition at 30 µg/mL with Escherichia coli [14] was found to be 35 mm.

Turning to `O=C(CNC(=S)Nc1ccc(Cl)cc1)N[C@@H](Cc1ccccc1)C(=O)NCC(=O)N[C@@H](Cc1ccccc1)C(=O)N1CCC[C@H]1C(=O)N1CCC(c2noc3cc(F)ccc23)CC1` ({Thiocarbamoyl(N-4-ClPh)}-GFGFP-X1), the minimal inhibitory concentration (MIC) with Aspergillus flavus [1] turned out to be 6 µg/mL (≈ 6.7 µM); against Aspergillus niger [2], 4.5 µg/mL (≈ 5.03 µM); against Xanthomonas oryzae [5] it was 6.25 µg/mL (≈ 6.98 µM); in the assay with Klebsiella pneumoniae [7], 4.5 µg/mL (≈ 5.03 µM); against Fusarium oxysporum [8], 5.75 µg/mL (≈ 6.42 µM); in the assay with Escherichia coli [11], 6 µg/mL (≈ 6.7 µM). In the assay with Staphylococcus aureus [12], this compound showed an MIC of 5.75 µg/mL (≈ 6.42 µM). For the same compound, the zone of inhibition at 30 µg/mL in the assay on Staphylococcus aureus [3] is 32 mm; in the assay with Xanthomonas oryzae [4] it was 36 mm; with Aspergillus niger [6], 39 mm; in the assay with Aspergillus flavus [9] it was 32 mm; in the assay with Klebsiella pneumoniae [10] it was 34 mm; in the assay with Fusarium oxysporum [13] it was 36 mm. For the same compound, the zone of inhibition at 30 µg/mL in the assay with Escherichia coli [14] was 35 mm.

What is called MIC is the lowest concentration found to suppress growth. A high value points to weaker potency.
